In ChEMBL document CHEMBL3576759, “Antineoplastic agents. 599. Total synthesis of dolastatin 16” (2015):
Converted amounts (≈) assume the structure as drawn.

Legend:
SF-268 [1] = assay: Growth inhibition of human SF268 cells using DMSO as solvent after 48 hrs by sulforhodamine B assay; format: functional
Procedure, shortened: (§1)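 NCI-standard SRB protocol. Cells in RPMI1640 with 5% fetal bovine serum were seeded in 96-well plates and held 24 h before serial compound dilutions were added. After 48 h, cells were fixed with trichloroacetic acid, stained with sulforhodamine B and read by optical density. GI50 is the concentration giving 50% reduction in net protein increase.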

[2] = Growth inhibition of human KM20L2 cells using DMSO as solvent after 48 hrs by sulforhodamine B assay; format: functional, KM-20L2; procedure, shortened: as §1
DU-145 [3] = assay: Growth inhibition of human DU145 cells using DMSO as solvent after 48 hrs by sulforhodamine B assay; format: functional; procedure, shortened: as §1
[4] = Growth inhibition of human BxPC3 cells using DMSO as solvent after 48 hrs by sulforhodamine B assay; format: functional, BXPC-3; procedure, shortened: as §1
NCI-H460 [5] = assay: Growth inhibition of human NCI-H460 cells using DMSO as solvent after 48 hrs by sulforhodamine B assay; format: functional; procedure, shortened: as §1
MCF7 [6] = assay: Growth inhibition of human MCF7 cells using DMSO as solvent after 48 hrs by sulforhodamine B assay; format: functional; procedure, shortened: as §1
DU-145 [7] = assay: Growth inhibition of human DU145 cells using MeOH as solvent after 48 hrs by sulforhodamine B assay; format: functional; conditions: DU-145, 48 h; procedure, shortened: as §1
[8] = Growth inhibition of human BxPC3 cells using MeOH as solvent after 48 hrs by sulforhodamine B assay; format: functional; conditions: BXPC-3, 48 h; procedure, shortened: as §1
MCF7 [9] = assay: Growth inhibition of human MCF7 cells using MeOH as solvent after 48 hrs by sulforhodamine B assay; format: functional; conditions: MCF7, 48 h; procedure, shortened: as §1
[10] = Growth inhibition of human KM20L2 cells using MeOH as solvent after 48 hrs by sulforhodamine B assay; format: functional; conditions: KM-20L2, 48 h; procedure, shortened: as §1
NCI-H460 [11] = assay: Growth inhibition of human NCI-H460 cells using MeOH as solvent after 48 hrs by sulforhodamine B assay; format: functional; conditions: NCI-H460, 48 h; procedure, shortened: as §1
SF-268 [12] = assay: Growth inhibition of human SF268 cells using MeOH as solvent after 48 hrs by sulforhodamine B assay; format: functional; conditions: SF-268, 48 h; procedure, shortened: as §1

GI50 (DU-145 [3]) [µg/mL] | GI50 (NCI-H460 [5]) [µg/mL] | GI50 (MCF7 [6]) [µg/mL] | GI50 (DU-145 [7]) [µg/mL] | GI50 (MCF7 [9]) [µg/mL] | GI50 (NCI-H460 [11]) [µg/mL] | SMILES | GI50 (SF-268 [1]) [µg/mL] | GI50 [2] [µg/mL] | GI50 [4] [µg/mL] | GI50 [8] [µg/mL] | GI50 [10] [µg/mL] | GI50 (SF-268 [12]) [µg/mL]
0.009 (≈ 0.0102 µM) | 0.27 (≈ 0.307 µM) | 0.027 (≈ 0.0307 µM) |  |  |  | CC(C)[C@H]1NC(=O)[C@@H]2CCCN2C(=O)[C@H]([C@H](C)Cc2ccccc2)NC(=O)[C@@H]2CCCN2C(=O)[C@@H](C(C)C)N(C)C(=O)[C@@H](C(C)C)OC(=O)[C@@H]2CCCN2C(=O)[C@H](C)OC(=O)[C@@H]1C (stereo in doubt) | 0.016 (≈ 0.0182 µM) | 0.013 (≈ 0.0148 µM) | 0.05 (≈ 0.0569 µM) |  |  | 
>10 | >10 | >10 | > 10 | > 10 | > 10 | CC(C)[C@H]1NC(=O)[C@@H]2CCCN2C(=O)[C@H]([C@H](C)Cc2ccccc2)NC(=O)[C@@H]2CCCN2C(=O)[C@@H](C(C)C)N(C)C(=O)[C@@H](C(C)C)OC(=O)[C@@H]2CCCN2C(=O)[C@H](C)OC(=O)[C@@H]1C (stereo in doubt; 1) | >10 | >10 | >10 | > 10 | > 10 | > 10
